From ChEMBL document CHEMBL4425094, “Novel Benzo[a]quinolizidine Analogs Induce Cancer Cell Death through Paraptosis and Apoptosis” (J Med Chem, 2016)
Active and inactive are the calls of the source. No cut-off for these calls is given here.

What was measured:
MDA-MB-231 = test: Cytotoxicity against human MDA-MB-231 cells assessed as cell growth inhibition after 24 hrs by MTT assay; type: functional, cell-based; conditions: MDA-MB-231, 24 h
In short: (§1)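 Cells seeded 24 h in RPMI 1640 + 10% FBS. RWPE-1 was kept in K-SFM with bovine pituitary extract and EGF. Cells then exposed to compounds for 24 h at 37 °C, 5% CO2, with DMSO vehicle and docetaxel as positive control. MTT added for 4 h, absorbance read at 570 nm. Triplicate runs, IC50 reported as mean of three experiments.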

HeLa = test: Cytotoxicity against human HeLa cells assessed as cell growth inhibition after 24 hrs by MTT assay; type: functional, cell-based; in short: as §1
K562 = test: Cytotoxicity against human K562 cells assessed as cell growth inhibition after 24 hrs by MTT assay; type: functional, cell-based; conditions: K562, 24 h; in short: as §1
PC-3 [1] = test: Cytotoxicity against human PC3 cells assessed as cell growth inhibition after 24 hrs by MTT assay; type: functional, cell-based; conditions: PC-3, 24 h; in short: as §1
DU-145 = test: Cytotoxicity against human DU145 cells assessed as cell growth inhibition after 24 hrs by MTT assay; type: functional, cell-based; conditions: DU-145, 24 h; in short: as §1
MCF7 = test: Cytotoxicity against human MCF7 cells assessed as cell growth inhibition after 24 hrs by MTT assay; type: functional, cell-based; conditions: MCF7, 24 h; in short: as §1
RWPE-1 = test: Cytotoxicity against human RWPE1 cells assessed as cell growth inhibition after 24 hrs by MTT assay; type: cell-based; conditions: RWPE-1, 24 h; in short: as §1
PC-3 [2] = test: Induction of morphological changes in human PC3 cells assessed as formation of massive cytoplasmic vacuoles at 1 uM after 12 hrs by confocal microscopic analysis; type: functional, cell-based

| Structure (SMILES) | IC50 (MDA-MB-231) [µM] | IC50 (HeLa) [µM] | IC50 (K562) [µM] | IC50 (PC-3 [1]) [µM] | IC50 (DU-145) [µM] | IC50 (MCF7) [µM] | IC50 (RWPE-1) [µM] | Activity (PC-3 [2]) |
| --- | --- | --- | --- | --- | --- | --- | --- | --- |
| C[C@@H]1C[C@@](C)(O)C[C@H]2c3cc(OCc4cc(C(F)(F)F)cc(C(F)(F)F)c4)c(OCc4cc(C(F)(F)F)cc(C(F)(F)F)c4)cc3CCN12 | 0.53 | 1.21 | 1.84 | 0.61 | 2.24 | 0.81 | 2.57 | Active |
| Cc1cc(C)cc(COc2cc3c(cc2OCc2cc(C)cc(C)c2)[C@@H]2C[C@@H](O)C[C@@H](C)N2CC3)c1 (racemic) | 1.33 | 3.24 | 2.35 | 0.72 | 1.51 | 0.65 | 1.35 | Active |
| COc1ccc([C@@H]2C[C@@H](O)C[C@H]3c4cc(OCc5cc(C)cc(C)c5)c(OCc5cc(C)cc(C)c5)cc4CCN23)cc1OC | 0.97 | 3.05 | 3.95 | 1.15 | 4.53 | 1.32 | 3.04 | Active |
| CCCCCCCCCCCCCCCCOc1cc2c(cc1OCCCCCCCCCCCCCCCC)[C@@H]1CC(=O)C[C@@H](C)N1CC2 | > 20 | > 20 | > 20 | > 20 | > 20 | > 20 | > 20 | – |
| O=C1C[C@@H](c2ccc([N+](=O)[O-])cc2)N2CCc3cc(OCc4ccccc4)c(OCc4ccccc4)cc3[C@@H]2C1 | > 20 | > 20 | > 20 | > 20 | > 20 | > 20 | > 20 | – |
| C[C@@H]1C[C@@](C)(O)C[C@H]2c3cc(OCc4ccc(C(C)(C)C)cc4)c(OCc4ccc(C(C)(C)C)cc4)cc3CCN12 | 0.98 | 0.91 | 1.35 | 1.11 | 1.46 | 2.61 | 4.03 | – |
| CC[C@@H]1C[C@H](O)C/C=C(/C)[C@H]2c3cc(OCc4ccccc4)c(OCc4ccccc4)cc3CCN12 | > 20 | > 20 | > 20 | > 20 | > 20 | > 20 | > 20 | – |
| CCCCCCCCCCCCCCCCOc1cc2c(cc1OCCCCCCCCCCCCCCCC)[C@@H]1C[C@@H](O)C[C@@H](C)N1CC2 | > 20 | > 20 | > 20 | > 20 | > 20 | > 20 | > 20 | – |
| Cc1cc(C)cc(COc2cc3c(cc2OCc2cc(C)cc(C)c2)CN(C(=O)OC(C)(C)C)CC3)c1 | > 20 | > 20 | > 20 | > 20 | > 20 | > 20 | > 20 | – |
| CCC[C@@H]1CC(=O)C[C@H]2c3cc(OCc4ccccc4)c(OCc4ccccc4)cc3CCN12 (relative stereo) | > 20 | > 20 | > 20 | > 20 | > 20 | > 20 | > 20 | – |
| COc1ccc([C@@H]2C[C@H](O)C[C@H]3c4cc(OCc5ccccc5)c(OCc5ccccc5)cc4CCN23)cc1 | > 20 | > 20 | > 20 | > 20 | > 20 | > 20 | > 20 | – |
| C[C@@H]1C[C@@H](O)C[C@H]2c3cc(OCc4ccc(Br)cc4)c(OCc4ccc(Br)cc4)cc3CCN12 | 0.88 | 1.16 | 1.22 | 1.24 | 2.58 | 1.29 | – | Active |
| CCCCCC[C@@H]1C[C@@H](O)C[C@H]2c3cc(OCc4ccccc4)c(OCc4ccccc4)cc3CCN12 | > 20 | > 20 | > 20 | > 20 | > 20 | > 20 | > 20 | – |
| CCC[C@@H]1CC(=O)C/C=C(/CC)[C@H]2c3cc(OCc4ccccc4)c(OCc4ccccc4)cc3CCN12 (relative stereo) | > 20 | > 20 | > 20 | > 20 | > 20 | > 20 | > 20 | – |
| C[C@@H]1CC(=O)C[C@H]2c3cc(OCc4ccc(Br)cc4)c(OCc4ccc(Br)cc4)cc3CCN12 (relative stereo) | > 20 | > 20 | > 20 | > 20 | > 20 | > 20 | > 20 | – |
| O=C1C[C@@H](c2ccccc2)N2CCc3ccc(OCc4ccccc4)cc3[C@@H]2C1 (relative stereo) | > 20 | > 20 | > 20 | > 20 | > 20 | > 20 | > 20 | – |

| Structure (SMILES) | IC50 (MDA-MB-231) [µM] | IC50 (HeLa) [µM] | IC50 (K562) [µM] | IC50 (PC-3 [1]) [µM] | IC50 (DU-145) [µM] | IC50 (MCF7) [µM] | IC50 (RWPE-1) [µM] | Activity (PC-3 [2]) |
| --- | --- | --- | --- | --- | --- | --- | --- | --- |
| COc1cc([C@@H]2CC(=O)C[C@H]3c4cc(OCc5ccccc5)c(OCc5ccccc5)cc4CCN23)cc(OC)c1OC (relative stereo) | > 20 | > 20 | > 20 | > 20 | > 20 | > 20 | > 20 | – |
| O=[N+]([O-])c1ccc([C@@H]2C[C@@H](O)C[C@H]3c4cc(OCc5ccccc5)c(OCc5ccccc5)cc4CCN23)cc1 | > 20 | > 20 | > 20 | > 20 | > 20 | > 20 | > 20 | – |
| CCCCCC[C@@H]1C[C@H](O)C[C@H]2c3cc(OCc4ccccc4)c(OCc4ccccc4)cc3CCN12 | > 20 | > 20 | > 20 | > 20 | > 20 | > 20 | > 20 | – |
| O[C@@H]1C[C@@H](c2ccccc2)N2CCc3cc(OCc4ccccc4)ccc3[C@@H]2C1 | > 20 | > 20 | > 20 | > 20 | > 20 | > 20 | > 20 | – |
| COc1ccc([C@@H]2C[C@H](O)C[C@H]3c4cc(OCc5ccccc5)c(OCc5ccccc5)cc4CCN23)cc1OC | > 20 | > 20 | > 20 | > 20 | > 20 | > 20 | > 20 | – |
| CCC[C@@H]1C[C@H](O)C/C=C(/CC)[C@H]2c3cc(OCc4ccccc4)c(OCc4ccccc4)cc3CCN12 | > 20 | > 20 | > 20 | > 20 | > 20 | > 20 | > 20 | – |
| COc1ccc([C@@H]2CC(=O)C[C@H]3c4cc(OCc5cc(F)cc(F)c5)c(OCc5cc(F)cc(F)c5)cc4CCN23)cc1OC (relative stereo) | > 20 | > 20 | > 20 | > 20 | > 20 | > 20 | > 20 | – |
| O[C@H]1C[C@@H](c2ccccc2)N2CCc3cc(OCc4ccccc4)c(OCc4ccccc4)cc3[C@@H]2C1 | > 20 | > 20 | > 20 | > 20 | > 20 | > 20 | > 20 | – |
| COc1cc([C@@H]2C[C@H](O)C[C@H]3c4cc(OCc5ccccc5)c(OCc5ccccc5)cc4CCN23)cc(OC)c1OC | > 20 | > 20 | > 20 | > 20 | > 20 | > 20 | > 20 | – |
| O[C@H]1C[C@@H](c2ccccc2)N2CCc3cc4c(cc3[C@@H]2C1)OCO4 | > 20 | > 20 | > 20 | > 20 | > 20 | > 20 | > 20 | – |
| COc1cc2c(cc1OC)[C@@H]1C[C@@H](O)C[C@@H](c3ccccc3)N1CC2 | > 20 | > 20 | > 20 | > 20 | > 20 | > 20 | > 20 | – |
| COc1cc2c(cc1OC)[C@@H]1CC(=O)C[C@@H](c3ccccc3)N1CC2 (relative stereo) | > 20 | > 20 | > 20 | > 20 | > 20 | > 20 | > 20 | – |
| CC[C@@H]1CC(=O)C[C@H]2c3cc(OCc4ccccc4)c(OCc4ccccc4)cc3CCN12 (relative stereo) | > 20 | > 20 | > 20 | > 20 | > 20 | > 20 | > 20 | – |
| O[C@@]1(c2ccccc2)C[C@@H](c2ccccc2)N2CCc3cc(OCc4ccccc4)c(OCc4ccccc4)cc3[C@@H]2C1 | > 20 | > 20 | > 20 | > 20 | > 20 | > 20 | > 20 | – |
| CCCCCCOc1cc2c(cc1OCCCCCC)[C@@H]1C[C@H](O)C[C@@H](C)N1CC2 | > 20 | > 20 | > 20 | > 20 | > 20 | > 20 | > 20 | – |
